# Experimental data: ChEMBL document CHEMBL3861950, “Design, synthesis and evaluation of novel 19F magnetic resonance sensitive protein tyrosine phosphatase inhibitors” (Medchemcomm, 2016)
# Legend:
# [1] = target: T1, Tyrosine-protein phosphatase non-receptor type 1 (Homo sapiens, UniProt P18031); test: Inhibition of recombinant PTP1B (unknown origin) using pNPP as substrate by spectrophotometric method
# T1 sequence (P18031 whole entry): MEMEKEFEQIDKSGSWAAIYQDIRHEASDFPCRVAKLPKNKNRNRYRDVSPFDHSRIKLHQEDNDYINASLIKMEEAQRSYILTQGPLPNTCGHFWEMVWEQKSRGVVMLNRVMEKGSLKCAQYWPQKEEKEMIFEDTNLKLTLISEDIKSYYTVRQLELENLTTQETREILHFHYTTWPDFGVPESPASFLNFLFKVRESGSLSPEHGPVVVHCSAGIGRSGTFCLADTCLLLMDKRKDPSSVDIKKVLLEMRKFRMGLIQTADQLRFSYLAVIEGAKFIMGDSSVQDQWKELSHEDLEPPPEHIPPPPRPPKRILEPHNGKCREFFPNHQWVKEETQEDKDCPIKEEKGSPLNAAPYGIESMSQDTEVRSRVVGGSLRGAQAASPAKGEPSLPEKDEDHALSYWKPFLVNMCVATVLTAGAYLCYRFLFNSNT
# Outline: (§1)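 Recombinant PTP prepared in-house, assayed with pNPP substrate in 50 mM 3,3-dimethylglutarate buffer pH 7.0 containing 1 mM EDTA and 150 mM NaCl at 25 °C, in 96-well format. p-Nitrophenol product was quantified by absorbance at 405 nm. Non-enzymatic pNPP hydrolysis was corrected using a no-enzyme control.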
# [2] = target: T2, Tyrosine-protein phosphatase non-receptor type 22 (Homo sapiens, UniProt Q9Y2R2); test: Inhibition of recombinant LYP (unknown origin) using pNPP as substrate by spectrophotometric method; outline: as §1
# T2 sequence (Q9Y2R2 whole entry): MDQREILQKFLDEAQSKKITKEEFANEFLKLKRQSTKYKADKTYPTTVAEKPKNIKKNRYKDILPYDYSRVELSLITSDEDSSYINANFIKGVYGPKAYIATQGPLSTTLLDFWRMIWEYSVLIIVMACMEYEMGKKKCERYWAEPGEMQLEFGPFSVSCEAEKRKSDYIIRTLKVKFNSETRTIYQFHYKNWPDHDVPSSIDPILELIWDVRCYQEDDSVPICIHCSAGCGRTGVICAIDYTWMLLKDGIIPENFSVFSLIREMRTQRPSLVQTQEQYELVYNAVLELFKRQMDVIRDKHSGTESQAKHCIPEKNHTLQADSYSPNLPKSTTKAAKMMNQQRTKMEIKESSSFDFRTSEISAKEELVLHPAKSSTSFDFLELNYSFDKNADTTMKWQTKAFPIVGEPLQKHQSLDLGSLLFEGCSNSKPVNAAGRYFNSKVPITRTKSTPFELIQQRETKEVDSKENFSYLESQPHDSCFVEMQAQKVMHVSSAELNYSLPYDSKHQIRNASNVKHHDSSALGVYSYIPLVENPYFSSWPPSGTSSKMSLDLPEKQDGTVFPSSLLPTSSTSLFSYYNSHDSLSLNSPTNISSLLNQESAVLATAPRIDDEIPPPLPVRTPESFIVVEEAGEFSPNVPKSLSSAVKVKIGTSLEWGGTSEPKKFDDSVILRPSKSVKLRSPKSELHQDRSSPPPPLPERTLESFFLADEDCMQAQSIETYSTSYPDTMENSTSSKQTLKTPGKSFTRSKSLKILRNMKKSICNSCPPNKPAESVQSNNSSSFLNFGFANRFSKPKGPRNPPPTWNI
compound,measurement,setting,value
Cc1ccc(S(=O)(=O)NNC(=O)COc2ccc3cc(C(O)(C(F)(F)F)C(F)(F)F)c(O)cc3c2)cc1,IC50,[1],> 20 µM
same,IC50,[2],15.4 µM
